# What was measured:
# Settings in all cases: stereoisomer not certain
# [1] = molecular target: T1, UniProt Q8VF52
# T1 sequence (whole entry): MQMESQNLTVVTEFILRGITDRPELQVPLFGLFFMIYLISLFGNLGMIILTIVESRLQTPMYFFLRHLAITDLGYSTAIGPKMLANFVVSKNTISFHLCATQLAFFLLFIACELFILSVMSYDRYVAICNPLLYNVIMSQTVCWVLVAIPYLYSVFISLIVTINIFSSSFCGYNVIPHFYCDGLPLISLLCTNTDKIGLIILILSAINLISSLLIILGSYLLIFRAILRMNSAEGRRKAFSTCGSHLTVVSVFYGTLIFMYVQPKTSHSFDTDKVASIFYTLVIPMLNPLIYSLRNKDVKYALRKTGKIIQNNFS
# In short: (§1)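 Assay methods differ from source to source, frequently being transient luciferase assays in mammalian cell lines. For each receptor–molecule pair, the label responsive (active) applies when the original authors judged the measured signal statistically different from baseline, and non-responsive (inactive) applies otherwise.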
# [2] = molecular target: T2, UniProt Q8VFG6
# T2 sequence (whole entry): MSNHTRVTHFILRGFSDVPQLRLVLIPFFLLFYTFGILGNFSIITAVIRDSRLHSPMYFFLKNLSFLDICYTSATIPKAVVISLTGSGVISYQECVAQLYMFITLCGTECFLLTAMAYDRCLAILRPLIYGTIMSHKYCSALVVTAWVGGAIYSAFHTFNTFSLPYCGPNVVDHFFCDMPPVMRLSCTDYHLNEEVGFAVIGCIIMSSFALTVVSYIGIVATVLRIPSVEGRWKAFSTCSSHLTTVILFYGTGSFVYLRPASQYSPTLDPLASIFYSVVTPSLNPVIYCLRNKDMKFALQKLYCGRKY
# In short: as §1
# [3] = molecular target: T3, UniProt Q8VFM8
# T3 sequence (whole entry): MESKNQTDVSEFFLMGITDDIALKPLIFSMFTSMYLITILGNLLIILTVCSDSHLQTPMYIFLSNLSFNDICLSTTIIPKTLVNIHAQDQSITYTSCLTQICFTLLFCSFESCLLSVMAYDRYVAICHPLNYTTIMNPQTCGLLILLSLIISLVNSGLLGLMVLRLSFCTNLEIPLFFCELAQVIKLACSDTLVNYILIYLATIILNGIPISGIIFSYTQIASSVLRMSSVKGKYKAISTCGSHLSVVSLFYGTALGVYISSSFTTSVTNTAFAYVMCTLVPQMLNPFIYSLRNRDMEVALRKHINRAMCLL
# In short: as §1
# [4] = molecular target: T4, UniProt Q8VFP5
# T4 sequence (whole entry): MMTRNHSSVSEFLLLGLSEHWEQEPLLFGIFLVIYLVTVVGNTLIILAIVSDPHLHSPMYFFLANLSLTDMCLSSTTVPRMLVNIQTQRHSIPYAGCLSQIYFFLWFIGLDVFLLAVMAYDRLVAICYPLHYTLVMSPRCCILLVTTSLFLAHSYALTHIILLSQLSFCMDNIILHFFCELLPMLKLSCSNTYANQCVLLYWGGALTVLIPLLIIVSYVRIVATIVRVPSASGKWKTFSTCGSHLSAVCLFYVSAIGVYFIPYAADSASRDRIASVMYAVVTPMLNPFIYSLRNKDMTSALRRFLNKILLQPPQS
# In short: as §1
# [5] = molecular target: T5, UniProt Q8VFZ6
# T5 sequence (whole entry): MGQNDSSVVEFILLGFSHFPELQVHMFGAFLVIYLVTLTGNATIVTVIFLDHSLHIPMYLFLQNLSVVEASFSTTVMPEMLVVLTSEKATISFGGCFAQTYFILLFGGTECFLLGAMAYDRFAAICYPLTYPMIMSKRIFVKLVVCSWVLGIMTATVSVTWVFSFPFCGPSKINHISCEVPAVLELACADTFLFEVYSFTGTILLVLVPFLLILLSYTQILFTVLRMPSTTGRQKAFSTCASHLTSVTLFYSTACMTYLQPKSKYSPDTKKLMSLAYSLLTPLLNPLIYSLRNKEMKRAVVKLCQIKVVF
# In short: as §1
# [6] = molecular target: T6, UniProt Q8VG01
# T6 sequence (whole entry): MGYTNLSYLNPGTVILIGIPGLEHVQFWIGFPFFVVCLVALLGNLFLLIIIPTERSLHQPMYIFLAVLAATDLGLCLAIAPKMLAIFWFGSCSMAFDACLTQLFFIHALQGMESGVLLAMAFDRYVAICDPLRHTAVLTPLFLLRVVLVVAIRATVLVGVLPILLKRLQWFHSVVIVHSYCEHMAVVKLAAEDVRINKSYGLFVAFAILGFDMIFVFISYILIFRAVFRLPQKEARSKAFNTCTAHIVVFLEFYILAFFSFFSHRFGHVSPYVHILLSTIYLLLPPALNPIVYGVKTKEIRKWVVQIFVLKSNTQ
# In short: as §1
# [7] = molecular target: T7, UniProt Q8VG22
# T7 sequence (whole entry): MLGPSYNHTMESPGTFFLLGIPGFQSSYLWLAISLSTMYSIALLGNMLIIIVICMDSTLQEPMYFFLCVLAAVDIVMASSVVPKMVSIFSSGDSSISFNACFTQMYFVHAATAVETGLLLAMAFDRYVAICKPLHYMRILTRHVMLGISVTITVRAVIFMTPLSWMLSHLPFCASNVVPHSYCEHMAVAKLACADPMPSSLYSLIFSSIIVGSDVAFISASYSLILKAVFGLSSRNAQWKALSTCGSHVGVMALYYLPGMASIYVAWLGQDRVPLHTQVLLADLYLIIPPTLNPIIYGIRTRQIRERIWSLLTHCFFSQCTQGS
# In short: as §1
# [8] = molecular target: T8, UniProt Q8VG27
# T8 sequence (whole entry): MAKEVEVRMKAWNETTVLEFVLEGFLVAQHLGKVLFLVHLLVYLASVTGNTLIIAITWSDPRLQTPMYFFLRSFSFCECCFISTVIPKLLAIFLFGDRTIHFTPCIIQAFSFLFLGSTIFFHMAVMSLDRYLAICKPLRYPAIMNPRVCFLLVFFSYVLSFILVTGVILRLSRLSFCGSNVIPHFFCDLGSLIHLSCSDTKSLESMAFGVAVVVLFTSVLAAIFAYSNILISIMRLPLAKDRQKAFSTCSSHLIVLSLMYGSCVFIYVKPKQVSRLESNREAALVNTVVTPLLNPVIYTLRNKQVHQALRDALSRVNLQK
# In short: as §1
# [9] = molecular target: T9, UniProt Q8VG49
# T9 sequence (whole entry): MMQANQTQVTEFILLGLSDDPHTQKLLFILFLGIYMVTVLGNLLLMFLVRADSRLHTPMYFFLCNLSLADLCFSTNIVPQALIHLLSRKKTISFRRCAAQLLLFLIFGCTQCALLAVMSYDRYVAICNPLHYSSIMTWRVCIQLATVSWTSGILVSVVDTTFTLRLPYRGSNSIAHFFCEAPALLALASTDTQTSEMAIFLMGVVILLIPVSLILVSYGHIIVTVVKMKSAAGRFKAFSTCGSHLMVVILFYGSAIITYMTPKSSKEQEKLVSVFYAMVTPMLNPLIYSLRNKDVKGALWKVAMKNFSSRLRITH
# In short: as §1
# [10] = molecular target: T10, UniProt Q8VG53
# T10 sequence (whole entry): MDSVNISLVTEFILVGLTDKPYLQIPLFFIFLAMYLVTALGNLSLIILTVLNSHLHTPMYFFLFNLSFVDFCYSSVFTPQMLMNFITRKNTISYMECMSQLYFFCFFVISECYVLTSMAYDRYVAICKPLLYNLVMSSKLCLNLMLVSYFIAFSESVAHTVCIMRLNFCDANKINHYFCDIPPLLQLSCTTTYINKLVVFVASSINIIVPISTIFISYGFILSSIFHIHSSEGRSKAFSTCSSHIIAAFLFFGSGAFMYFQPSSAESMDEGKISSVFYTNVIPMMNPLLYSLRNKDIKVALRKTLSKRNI
# In short: as §1
# [11] = molecular target: T11, UniProt Q8VG64
# T11 sequence (whole entry): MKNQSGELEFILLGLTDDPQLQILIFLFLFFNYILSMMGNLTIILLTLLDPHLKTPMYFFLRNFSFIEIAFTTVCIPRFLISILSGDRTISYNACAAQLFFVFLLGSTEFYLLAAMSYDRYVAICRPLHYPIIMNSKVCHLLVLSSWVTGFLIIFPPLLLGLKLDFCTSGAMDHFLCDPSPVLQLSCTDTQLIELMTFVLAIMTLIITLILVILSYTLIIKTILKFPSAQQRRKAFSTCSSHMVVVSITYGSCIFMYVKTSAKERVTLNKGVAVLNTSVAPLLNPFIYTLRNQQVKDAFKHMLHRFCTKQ
# In short: as §1
# [12] = molecular target: T12, UniProt Q8VG77
# T12 sequence (whole entry): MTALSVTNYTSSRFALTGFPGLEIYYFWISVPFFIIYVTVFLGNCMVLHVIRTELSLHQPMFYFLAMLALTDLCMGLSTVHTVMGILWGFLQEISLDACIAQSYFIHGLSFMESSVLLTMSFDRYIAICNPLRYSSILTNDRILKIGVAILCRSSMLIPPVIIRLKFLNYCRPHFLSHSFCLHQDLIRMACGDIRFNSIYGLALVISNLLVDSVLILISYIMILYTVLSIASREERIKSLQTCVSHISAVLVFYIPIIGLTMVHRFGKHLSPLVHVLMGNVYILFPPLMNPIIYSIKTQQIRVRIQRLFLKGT
# In short: as §1
# [13] = molecular target: T13, UniProt Q8VG96
# T13 sequence (whole entry): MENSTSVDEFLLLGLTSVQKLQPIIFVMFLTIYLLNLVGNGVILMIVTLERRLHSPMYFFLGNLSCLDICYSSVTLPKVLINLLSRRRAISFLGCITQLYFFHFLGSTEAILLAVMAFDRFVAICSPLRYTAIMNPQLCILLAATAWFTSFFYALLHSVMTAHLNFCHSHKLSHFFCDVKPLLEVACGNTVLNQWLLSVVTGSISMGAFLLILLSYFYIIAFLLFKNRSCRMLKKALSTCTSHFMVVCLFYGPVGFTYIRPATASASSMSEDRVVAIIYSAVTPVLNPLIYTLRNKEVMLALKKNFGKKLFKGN
# In short: as §1
# [14] = molecular target: T14, UniProt Q8VGB9
# T14 sequence (whole entry): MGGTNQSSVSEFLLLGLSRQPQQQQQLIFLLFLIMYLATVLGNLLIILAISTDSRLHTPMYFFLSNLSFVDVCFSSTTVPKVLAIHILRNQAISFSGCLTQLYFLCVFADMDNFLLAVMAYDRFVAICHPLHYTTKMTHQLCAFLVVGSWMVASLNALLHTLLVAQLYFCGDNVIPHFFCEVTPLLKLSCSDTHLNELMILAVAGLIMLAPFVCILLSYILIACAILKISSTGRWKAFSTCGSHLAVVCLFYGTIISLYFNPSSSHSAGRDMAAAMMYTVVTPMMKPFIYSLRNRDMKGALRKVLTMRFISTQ
# In short: as §1
# [15] = molecular target: T15, UniProt Q8VGC6
# T15 sequence (whole entry): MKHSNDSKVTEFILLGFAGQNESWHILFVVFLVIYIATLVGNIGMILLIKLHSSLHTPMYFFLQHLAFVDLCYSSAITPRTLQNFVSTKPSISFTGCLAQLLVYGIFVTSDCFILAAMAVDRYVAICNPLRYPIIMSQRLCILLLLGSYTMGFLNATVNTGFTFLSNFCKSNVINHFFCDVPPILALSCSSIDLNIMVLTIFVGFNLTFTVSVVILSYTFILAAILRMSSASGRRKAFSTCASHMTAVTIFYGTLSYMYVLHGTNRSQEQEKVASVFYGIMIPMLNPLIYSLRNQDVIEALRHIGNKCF
# In short: as §1
# [16] = molecular target: T16, UniProt Q8VGD7
# T16 sequence (whole entry): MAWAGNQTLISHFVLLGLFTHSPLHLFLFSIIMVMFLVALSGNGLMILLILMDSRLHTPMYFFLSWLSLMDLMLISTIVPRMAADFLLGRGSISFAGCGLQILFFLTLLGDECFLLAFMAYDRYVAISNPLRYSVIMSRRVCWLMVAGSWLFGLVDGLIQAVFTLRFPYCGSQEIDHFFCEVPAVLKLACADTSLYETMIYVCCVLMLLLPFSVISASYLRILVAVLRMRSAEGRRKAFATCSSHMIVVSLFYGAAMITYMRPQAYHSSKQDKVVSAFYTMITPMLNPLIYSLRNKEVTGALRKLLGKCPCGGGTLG
# In short: as §1
# [17] = molecular target: T17, UniProt Q8VGH1
# T17 sequence (whole entry): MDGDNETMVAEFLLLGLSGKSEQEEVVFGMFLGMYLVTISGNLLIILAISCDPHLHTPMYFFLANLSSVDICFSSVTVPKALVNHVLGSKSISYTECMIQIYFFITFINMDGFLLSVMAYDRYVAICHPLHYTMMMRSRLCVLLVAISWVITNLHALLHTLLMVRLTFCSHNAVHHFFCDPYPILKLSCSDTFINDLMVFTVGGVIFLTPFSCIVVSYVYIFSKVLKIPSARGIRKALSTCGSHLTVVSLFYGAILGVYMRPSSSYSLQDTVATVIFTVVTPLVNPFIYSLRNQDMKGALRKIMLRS
# In short: as §1
# [18] = molecular target: T18, UniProt Q8VGJ1
# T18 sequence (whole entry): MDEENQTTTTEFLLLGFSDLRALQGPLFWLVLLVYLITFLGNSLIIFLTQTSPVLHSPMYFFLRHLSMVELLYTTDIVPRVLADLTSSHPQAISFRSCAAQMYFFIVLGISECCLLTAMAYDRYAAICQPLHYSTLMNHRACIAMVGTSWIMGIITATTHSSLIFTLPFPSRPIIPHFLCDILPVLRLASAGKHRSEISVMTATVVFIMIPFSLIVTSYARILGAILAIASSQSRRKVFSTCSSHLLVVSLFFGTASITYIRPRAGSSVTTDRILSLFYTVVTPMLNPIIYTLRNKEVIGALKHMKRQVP
# In short: as §1
# [19] = molecular target: T19, UniProt Q8VGJ3
# T19 sequence (whole entry): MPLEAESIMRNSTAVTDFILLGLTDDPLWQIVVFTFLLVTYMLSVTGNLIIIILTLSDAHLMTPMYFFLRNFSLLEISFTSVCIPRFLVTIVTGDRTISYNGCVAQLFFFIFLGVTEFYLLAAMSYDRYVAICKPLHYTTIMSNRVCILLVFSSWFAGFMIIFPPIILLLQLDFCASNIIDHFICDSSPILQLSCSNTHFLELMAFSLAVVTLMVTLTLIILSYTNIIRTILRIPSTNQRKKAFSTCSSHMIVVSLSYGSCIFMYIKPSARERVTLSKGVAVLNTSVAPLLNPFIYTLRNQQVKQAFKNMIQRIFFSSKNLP
# In short: as §1
compound,measurement,setting,value
O=c1cc(O)c2ccccc2o1,odorant receptor agonist call,[1],inactive
same,odorant receptor agonist call,[2],inactive
same,odorant receptor agonist call,[3],inactive
same,odorant receptor agonist call,[4],inactive
same,odorant receptor agonist call,[5],inactive
same,odorant receptor agonist call,[6],inactive
same,odorant receptor agonist call,[7],active
same,odorant receptor agonist call,[8],inactive
same,odorant receptor agonist call,[9],inactive
same,odorant receptor agonist call,[10],inactive
same,odorant receptor agonist call,[11],inactive
same,odorant receptor agonist call,[12],inactive
same,odorant receptor agonist call,[13],inactive
same,odorant receptor agonist call,[14],inactive
same,odorant receptor agonist call,[15],inactive
same,odorant receptor agonist call,[16],inactive
same,odorant receptor agonist call,[17],inactive
same,odorant receptor agonist call,[18],inactive
same,odorant receptor agonist call,[19],inactive
